Activity calls are given as the source filed them. The calls are words filed in the database; no cut-off is given here.
How the values were obtained:
Macrophage [1] = assay: Inhibition of LPS-induced NO production in C57BL/6 mouse macrophages preincubated with compound for 1 hr before LPS challenge measured after 24 hrs by Griess method; assay type: functional, cell-based; conditions: C57BL/6, Macrophage
Procedure, shortened: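 Peritoneal macrophages harvested from male C57BL/6J mice 3 days after ip thioglycollate; 1 × 10^5 cells/well in RPMI-1640 + 5% newborn calf serum, nonadherent cells removed after 2 h. Compounds added 1 h before LPS 1 μg/mL; 24 h later supernatant nitrite read by Griess reagent at 570 nm against a nitrite standard curve. IC50 from ≥2 experiments in triplicate; selectivity index = cytotoxicity IC50 / NO-inhibition IC50.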

[2] = Cytotoxicity against C57BL/6 mouse macrophages after 24 hrs by MTT assay; assay type: cell-based; conditions: C57BL/6, Macrophage
Procedure, shortened: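 Thioglycollate-elicited peritoneal macrophages from male C57BL/6 mice, 1 × 10^5 cells/well, adhered 2 h, then exposed to compounds 24 h. Washed, MTT (5 mg/mL in PBS) added 4 h at 37 °C, formazan dissolved in DMSO, absorbance 570 nm.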

Macrophage [3] = assay: Selectivity index, ratio of IC50 for C57BL/6 mouse macrophages to IC50 for LPS-induced NO production in C57BL/6 mouse macrophages
Mus musculus [4] = assay: Antiinflammatory activity in Kunming mouse assessed as inhibition of croton oil-induced ear edema at 20 umol/kg, po administered before challenge relative to vehicle-treated control; assay type: functional
Procedure, shortened: (§1)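 Male Kunming mice; croton oil applied topically to left ear at 0.4 mg/ear. Test agent or equal-volume vehicle given 1 h before (po 5, 10, 20 μmol/kg; sc 77, 154, 308 μmol/kg). Euthanized under pentobarbital 4 h after croton oil; 8 mm ear punches weighed, left minus right weight = edema; inhibition vs vehicle group. n = 10 (po) or 8–9 (sc); mean ± SEM.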

Mus musculus [5] = assay: Antiinflammatory activity in specific pathogen-free COPD-like lung inflammation BALB/c mouse model assessed as inhibition of IL-8 level at 2 umol/kg/day, po for 35 days measured 24 hrs post last dose relative to vehicle-treated control; assay type: functional
Procedure, shortened: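 SPF male BALB/c mice (18−20 g) exposed to cigarette smoke 5 min twice daily (days 2–13, 15–35) plus 20 μg LPS in 30 μL saline (days 1, 14). Oral drug 2 μmol/kg daily for 35 days, 1 h before exposure. Killed ~24 h after last dose; lungs lavaged 3× with 0.8 mL ice-cold saline; IL-8 in BAL supernatant by ELISA; n = 8−11, mean ± SEM.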

Mus musculus [6] = assay: Antiinflammatory activity in Kunming mouse assessed as inhibition of croton oil-induced ear edema at 5 umol/kg, po administered before challenge relative to vehicle-treated control; assay type: functional; procedure, shortened: as §1
Mus musculus [7] = assay: Antiinflammatory activity in Kunming mouse assessed as inhibition of croton oil-induced ear edema at 10 umol/kg, po administered before challenge relative to vehicle-treated control; assay type: functional; procedure, shortened: as §1
Macrophage [8] = assay: Inhibition of LPS-induced iNOS expression in C57BL/6 mouse macrophages preincubated at 1 uM for 1 hr before LPS challenge measured after 24 hrs by immunoblotting; assay type: functional, cell-based
Procedure, shortened: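 Male C57BL/6 peritoneal macrophages pretreated 1 h with compound at 1 μM, then LPS 1 μg/mL for 24 h. Lysates resolved on 10% SDS-PAGE and transferred to PVDF; blots probed with rabbit anti-iNOS and anti-β-actin (1:1000, overnight 4 °C), visualized by ECL. iNOS/β-actin ratio from densitometry; three independent experiments, mean ± SEM.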

Mus musculus [9] = assay: Antiinflammatory activity in Kunming mouse assessed as inhibition of croton oil-induced ear edema at 308 umol/kg, sc administered before challenge relative to vehicle-treated control; assay type: functional; procedure, shortened: as §1
Mus musculus [10] = assay: Antiinflammatory activity in specific pathogen-free COPD-like lung inflammation BALB/c mouse model assessed as inhibition of TNFalpha level at 2 umol/kg/day, po for 35 days measured 24 hrs post last dose relative to vehicle-treated control; assay type: functional, organism-based
Procedure, shortened: (§2)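 Male SPF BALB/c mice (18−20 g) exposed to cigarette smoke 5 min twice daily on days 2−13 and 15−35, with 20 μg LPS in 30 μL saline on days 1 and 14. Dosed orally 1 h before first exposure, daily for 35 days. Lungs lavaged 3× with 0.8 mL ice-cold saline about 24 h after last dose. Supernatant cytokines measured by ELISA. n = 8−11, mean ± SEM, Student's t test.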

Mus musculus [11] = assay: Antiinflammatory activity in specific pathogen-free COPD-like lung inflammation BALB/c mouse model assessed as inhibition of IL-1beta level at 2 umol/kg/day, po for 35 days measured 24 hrs post last dose relative to vehicle-treated control; assay type: functional, organism-based; procedure, shortened: as §2
Macrophage [12] = assay: Inhibition of intrinsic NO production in C57BL/6 mouse macrophages at 10 uM measured after 24 hrs by Griess method; assay type: functional, cell-based
Procedure, shortened: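 Unstimulated peritoneal macrophages (no LPS) cultured 2 h, then exposed to compound at 10 μM for 24 h. Supernatant nitrite measured by Griess assay at 570 nm against a standard curve; untreated, vehicle and LPS (1 μg/mL) wells as controls. Three independent experiments, mean ± SEM.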

Mus musculus [13] = assay: Antiinflammatory activity in specific pathogen-free COPD-like lung inflammation BALB/c mouse model assessed as inhibition of IL-6 level at 2 umol/kg/day, po for 35 days measured 24 hrs post last dose relative to vehicle-treated control; assay type: functional, organism-based; procedure, shortened: as §2
Mus musculus [14] = assay: Antiinflammatory activity in specific pathogen-free COPD-like lung inflammation BALB/c mouse model assessed as inhibition of eosinophils at 2 umol/kg/day, po for 35 days measured 24 hrs post last dose relative to vehicle-treated control; assay type: functional, organism-based
Procedure, shortened: (§3)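 Male SPF BALB/c mice (18−20 g) given cigarette smoke 5 min twice daily (days 2−13, 15−35) plus LPS 20 μg in 30 μL saline on days 1 and 14. Oral dosing 1 h before first exposure, daily for 35 days. BAL (3 × 0.8 mL ice-cold saline) collected about 24 h after final dose. Centrifuged pellet resuspended in 200 μL PBS and counted by hemocytometer for differential cells.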

[15] = Toxicity in Kunming mouse administered orally as single dose measured over 14 days; assay type: organism-based; conditions: in vivo, po
Procedure, shortened: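 SPF Kunming mice, half male and half female, fasted 16 h with water allowed, then weighed and randomized at 10/group. Single gavage dose (0.1 mL/10 g) at various doses, with solvent-only controls. Survival monitored for 14 days.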

Mus musculus [16] = assay: Antiinflammatory activity in specific pathogen-free COPD-like lung inflammation BALB/c mouse model assessed as inhibition of white blood cells at 2 umol/kg/day, po for 35 days measured 24 hrs post last dose relative to vehicle-treated control; assay type: functional, organism-based; procedure, shortened: as §3
Mus musculus [17] = assay: Antiinflammatory activity in Kunming mouse assessed as inhibition of croton oil-induced ear edema at 77 umol/kg, sc administered before challenge relative to vehicle-treated control; assay type: functional; procedure, shortened: as §1
Mus musculus [18] = assay: Antiinflammatory activity in Kunming mouse assessed as inhibition of croton oil-induced ear edema at 154 umol/kg, sc administered before challenge relative to vehicle-treated control; assay type: functional; procedure, shortened: as §1

| SMILES | IC50 (Macrophage [1]) [µM] | IC50 [2] [µM] | Ratio IC50 (Macrophage [3]) | inhibition (Macrophage [8]) | inhibition (Macrophage [12]) | further results |
| --- | --- | --- | --- | --- | --- | --- |
| COC(=O)[C@]12OC[C@]34[C@H]([C@@H](O)[C@@H]1O)[C@@]1(C)CC(=O)C(OC(=O)c5ccccc5C(=O)OCCCCOc5no[n+]([O-])c5S(=O)(=O)c5ccccc5)=C(C)[C@@H]1C[C@H]3OC(=O)[C@H](OC(=O)C=C(C)C)[C@@H]24 | 0.69 | 1.3 | 1.9 |  |  |  |
| COC(=O)[C@]12OC[C@]34[C@H]([C@@H](O)[C@@H]1O)[C@@]1(C)CC(=O)C(OCc5ccc(OCc6c(-c7ccccc7)no[n+]6[O-])cc5)=C(C)[C@@H]1C[C@H]3OC(=O)[C@H](OC(=O)C=C(C)C)[C@@H]24 | 2.1 | > 10 | >4.7 |  |  |  |
| COC(=O)[C@]12OC[C@]34[C@H]([C@@H](O)[C@@H]1O)[C@@]1(C)CC(=O)C(O)=C(C)[C@@H]1C[C@H]3OC(=O)[C@H](OC(=O)C=C(C)C)[C@@H]24 [BRUSATOL] | 0.05 | 0.14 |  |  |  | inhibition in vivo at 20 µmol/kg (Mus musculus [4]): 46.8%; inhibition in vivo at 2 µmol/kg (Mus musculus [5]): 46%; inhibition in vivo at 5 µmol/kg (Mus musculus [6]): 24.3%; inhibition in vivo at 10 µmol/kg (Mus musculus [7]): 27.1% |
| CC(C)=CC(=O)O[C@H]1C(=O)O[C@@H]2C[C@H]3C(C)=C(OC(=O)CCC(=O)OCCCCOc4no[n+]([O-])c4S(=O)(=O)c4ccccc4)C(=O)C[C@]3(C)[C@H]3[C@@H](O)[C@H](OC(=O)CCC(=O)OCCCCOc4no[n+]([O-])c4S(=O)(=O)c4ccccc4)[C@]4(C(=O)O)OC[C@]32[C@@H]14 | 0.067 | > 10 | >149 | Active | inactive | inhibition in vivo at 308 µmol/kg (Mus musculus [9]): 76.5%; inhibition in vivo at 20 µmol/kg (Mus musculus [4]): 7.8%; inhibition (Mus musculus [10]): Active; inhibition (Mus musculus [11]): Active; inhibition (Mus musculus [13]): Active; inhibition (Mus musculus [14]): Active; inhibition in vivo at 2 µmol/kg (Mus musculus [5]): 48%; LD50 at 336 h [15]: > 3850 µmol/kg; inhibition in vivo at 5 µmol/kg (Mus musculus [6]): 0.9%; inhibition in vivo at 10 µmol/kg (Mus musculus [7]): 6.4%; inhibition (Mus musculus [16]): Active; inhibition in vivo at 77 µmol/kg (Mus musculus [17]): 31.4%; inhibition in vivo at 154 µmol/kg (Mus musculus [18]): 61% |
| CC(C)=CC(=O)O[C@H]1C(=O)O[C@@H]2C[C@H]3C(C)=C(O)C(=O)C[C@]3(C)[C@H]3[C@@H](O)[C@H](O)[C@]4(C(=O)OCCCCOc5no[n+]([O-])c5S(=O)(=O)c5ccccc5)OC[C@]32[C@@H]14 | 1.1 | 3 | 2.7 |  |  |  |
| COC(=O)[C@]12OC[C@]34[C@H]([C@@H](O)[C@@H]1O)[C@@]1(C)CC(=O)C(O)=C(C)[C@@H]1C[C@H]3OC(=O)[C@H](OC(=O)CCC(=O)OCc1ccc(OCc3c(-c5ccccc5)no[n+]3[O-])cc1)[C@@H]24 | 0.38 | 0.82 | 2.2 |  |  |  |
| CC(C)=CC(=O)O[C@H]1C(=O)O[C@@H]2C[C@H]3C(C)=C(O)C(=O)C[C@]3(C)[C@H]3[C@@H](O)[C@H](O)[C@]4(C(=O)OCc5ccc(OCc6c(-c7ccccc7)no[n+]6[O-])cc5)OC[C@]32[C@@H]14 | 2.2 | 3.9 | 1.8 |  |  |  |
| COC(=O)[C@]12OC[C@]34[C@H]([C@@H](O)[C@@H]1O)[C@@]1(C)CC(=O)C(O)=C(C)[C@@H]1C[C@H]3OC(=O)[C@H](OC(=O)CCC(=O)OCCCCOc1no[n+]([O-])c1S(=O)(=O)c1ccccc1)[C@@H]24 | 0.21 | 1.2 | 5.7 |  |  |  |
| CC(C)=CC(=O)O[C@H]1C(=O)O[C@@H]2C[C@H]3C(C)=C(OC(=O)CCC(=O)OCCCCOc4no[n+]([O-])c4S(=O)(=O)c4ccccc4)C(=O)C[C@]3(C)[C@H]3[C@@H](O)[C@H](O)[C@]4(C(=O)O)OC[C@]32[C@@H]14 | 1.3 | > 10 | >7.6 | Active | inactive |  |
| COC(=O)[C@]12OC[C@]34[C@H]([C@@H](O)[C@@H]1O)[C@@]1(C)CC(=O)C(OC(=O)CCC(=O)OCc5ccc(OCc6c(-c7ccccc7)no[n+]6[O-])cc5)=C(C)[C@@H]1C[C@H]3OC(=O)[C@H](OC(=O)C=C(C)C)[C@@H]24 | 0.047 | 0.15 | 3.2 |  | Active |  |
| CC(C)=CC(=O)O[C@H]1C(=O)O[C@@H]2C[C@H]3C(C)=C(O)C(=O)C[C@]3(C)[C@H]3[C@@H](O)[C@H](O)[C@]4(C(=O)O)OC[C@]32[C@@H]14 | > 10 | > 10 |  | Active | Active |  |
| CC(C)=CC(=O)O[C@H]1C(=O)O[C@@H]2C[C@H]3C(C)=C(O)C(=O)C[C@]3(C)[C@H]3[C@@H](O)[C@H](OC(=O)CCC(=O)OCCCCOc4no[n+]([O-])c4S(=O)(=O)c4ccccc4)[C@]4(C(=O)O)OC[C@]32[C@@H]14 | 11 | > 10 |  | Active | inactive |  |

Source: ChEMBL document CHEMBL3352594 (J Med Chem, 2014)
